# According to ChEMBL document CHEMBL3098075, “Lipoic acid analogs with enhanced pharmacological activity” (2014):
# Residues, ends and D or L forms follow the SMILES beside them.
# Test system: Rattus norvegicus
# Test: Cardioprotective activity in Sprague-Dawley rat model of myocardial ischemia-reperfusion injury assessed as reduction in MI/AR ratio at 1 to 10 mg/kg, iv bolus administered 15 mins prior to 30 mins LCX ligation by TTC staining-based fluorescence microscopy relative to placebo control
# Assay type: functional, Myocardium
# Set-up: scale not given: the % may be the effect or the level left
# Conditions: dose mg/kg 1-10
# Method in brief: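 Anaesthetised animals underwent thoracotomy and pericardotomy, then LCX coronary ligation for 30 min followed by reperfusion. Agent was given in isotonic saline (pH-neutralised with NaOH, 285 mOsm), 1 mL/kg, before ligation. Fluorescent microspheres injected into the LV cavity during ischemia marked the area at risk. Hearts were excised after 24 h and cut into five 2 mm slices stained with 1% TTC. The MI/AR ratio was compared with placebo by Student's t-test.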
row,Compound,Activity [%]
1,Ac-EAEAEGA-OH,17
2,NC(=O)CC[C@H](NC(=O)CCCC[C@@H]1CCSS1)C(=O)NCC(=O)O,17
3,C[C@H](NC(=O)CCCC[C@@H]1CCSS1)C(=O)N[C@@H](CCC(=O)O)C(=O)O,24
4,O=C(O)CCCC[C@@H]1CCSS1 [THIOCTIC ACID],19
5,O=C(CCCC[C@@H]1CCSS1)NCCS(=O)(=O)O,45
6,O=C(CCCC[C@@H]1CCSS1)NCCP(=O)(O)O,53
7,O=C(O)CC[C@H](NC(=O)CCCC[C@@H]1CCSS1)C(=O)NCCS(=O)(=O)O,33
8,O=C(CCCC[C@@H]1CCSS1)N[C@@H](Cc1ccc(O)cc1)C(=O)O,29
9,O=C(CCCC[C@@H]1CCSS1)Nc1cccc(S(=O)(=O)O)c1,33
10,O=C(CCCC[C@@H]1CCSS1)Nc1ccc(S(=O)(=O)O)cc1,44
11,O=C(CCCC[C@@H]1CCSS1)NCCOP(=O)(O)O,47
12,O=C(O)CN(CC(=O)O)C(=O)CCCC[C@@H]1CCSS1,21
13,O=C(CCCC[C@@H]1CCSS1)NC(CF)C(=O)O (some centres undefined),10
14,CC(=O)N[C@@H](CCC(=O)O)C(=O)N[C@@H](C)C(=O)O (Ac-Glu-Ala-OH),23
15,CC(=O)N[C@@H](CCC(=O)O)C(=O)N[C@@H](C)C(=O)N[C@@H](CCC(=O)O)C(=O)N[C@@H](C)C(=O)O (Ac-EAEA-OH),23
16,C[C@H](NC(=O)[C@H](CCC(=O)O)NC(=O)CCCC[C@@H]1CCSS1)C(=O)O [CMX-2043],31
17,O=C(CCCC[C@@H]1CCSS1)N[C@@H](CS(=O)(=O)O)C(=O)O,30
18,O=C(CCCC[C@@H]1CCSS1)Nc1ccc(C(=O)O)cc1,22
19,O=C(CCCC[C@@H]1CCSS1)NCCOS(=O)(=O)O,30
20,O=C(O)CNC(=O)[C@H](CC(=O)O)NC(=O)CCCC[C@@H]1CCSS1,28
21,O=C(O)CC[C@H](NC(=O)CCCC[C@@H]1CCSS1)C(=O)O,33
22,C[C@H](NC(=O)[C@H](Cc1ccc(O)cc1)NC(=O)CCCC[C@@H]1CCSS1)C(=O)O,31
23,O=C(O)CCNC(=O)CCCC[C@@H]1CCSS1,39
24,O=C(CCCC[C@@H]1CCSS1)N[C@@H](Cc1ccc(C(=O)O)cc1)C(=O)O,26
